Experimental data as given in ChEMBL document CHEMBL3875209, “Synthesis and biological evaluation of cis-restricted triazole/tetrazole mimics of combretastatin-benzothiazole hybrids as tubulin polymerization inhibitors and apoptosis inducers” (Bioorg Med Chem, 2017).
Active and inactive are the calls of the source. The rule behind the calls is not given here.

How the values were obtained:
A549 [1] = experiment: Induction of apoptosis in human A549 cells assessed as early apoptotic cells at 50 nM after 48 hrs by Annexin-V FITC/propidium iodide staining based flow cytometry (reference value: 5.2%); assay type: functional
A549 [2] = experiment: Induction of apoptosis in human A549 cells after 48 hrs by Annexin-V FITC/propidium iodide staining based flow cytometry; assay type: functional, cell-based
[3] = Cell cycle arrest in human A549 cells assessed as accumulation at G2/M phase after 48 hrs by propidium iodide staining based flow cytometry; assay type: functional
Summary of the method: (§1)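 A549 cells exposed for 48 h at 50 or 100 nM. Cells harvested, washed in PBS, fixed in ice-cold 70% ethanol and stained with propidium iodide. Phase distribution (G0/G1, S, G2/M) measured by flow cytometry against untreated cells.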

[4] = Cell cycle arrest in human A549 cells assessed as accumulation at G0/G1 phase at 100 nM after 48 hrs by propidium iodide staining based flow cytometry (reference value: 78.5%); assay type: functional; summary of the method: as §1
A549 [5] = experiment: Inhibition of alpha-tubulin polymerization in human A549 cells assessed as increase in soluble tubulin fraction at 1 uM after 48 hrs by Western blot method; assay type: cell-based
Summary of the method: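 A549 cells (1 × 10⁵/well) treated at 1 µM for 48 h alongside DMSO, CA-4 and paclitaxel controls. Soluble fraction released with warm Pipes-KOH pH 6.8/Triton lysis buffer (3 min, 30 °C); insoluble fraction taken in Laemmli buffer. Both fractions blotted on SDS-10% PAGE with anti-α-tubulin and ECL detection.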

A549 [6] = experiment: Induction of apoptosis in human A549 cells assessed as necrotic cells at 100 nM after 48 hrs by Annexin-V FITC/propidium iodide staining based flow cytometry (reference value: 0.1%); assay type: functional
[7] = Cell cycle arrest in human A549 cells assessed as accumulation at G0/G1 phase at 50 nM after 48 hrs by propidium iodide staining based flow cytometry (reference value: 78.5%); assay type: functional; summary of the method: as §1
[8] = Cell cycle arrest in human A549 cells assessed as accumulation at S phase at 50 nM after 48 hrs by propidium iodide staining based flow cytometry (reference value: 9.4%); assay type: functional; summary of the method: as §1
A549 [9] = experiment: Induction of apoptosis in human A549 cells assessed as necrotic cells at 50 nM after 48 hrs by Annexin-V FITC/propidium iodide staining based flow cytometry (reference value: 0.1%); assay type: functional
Sus scrofa = organism: Sus scrofa; experiment: Inhibition of porcine brain tubulin polymerization at 3 uM in presence of GTP by fluorescence assay relative to control
Summary of the method: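 Fluorescence-reporter tubulin polymerization kit: PEM buffer with […], compound at 3 µM final, CA-4 as positive control. Fluorescence followed at ex 360/em 420 nm for 1 h at 37 °C. Mean ± SD of two experiments run in triplicate.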

[10] = Cell cycle arrest in human A549 cells assessed as accumulation at G2/M phase at 100 nM after 48 hrs by propidium iodide staining based flow cytometry; assay type: functional; summary of the method: as §1
A549 [11] = experiment: Induction of mitochondrial membrane potential loss in human A549 cells at 50 nM after 48 hrs by JC-1 staining based flow cytometry (reference value: 3.8%); assay type: functional
A549 [12] = experiment: Induction of apoptosis in human A549 cells assessed as live cells at 100 nM after 48 hrs by Annexin-V FITC/propidium iodide staining based flow cytometry (reference value: 94.2%); assay type: functional
[13] = Depolarization of mitochondrial membrane potential in human A549 cells after 48 hrs by JC-1 staining based flow cytometry; assay type: functional, cell-based
A549 [14] = experiment: Induction of mitochondrial membrane potential loss in human A549 cells at 100 nM after 48 hrs by JC-1 staining based flow cytometry (reference value: 3.8%); assay type: functional
[15] = Antiproliferative activity against human A549 cells after 48 hrs by MTT assay; assay type: functional, cell-based; details: A549, 48 h
Summary of the method: (§2)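 MTT assay. Cells seeded in DMEM with 10% FBS and left 24 h at 37 °C in CO2 before compound treatment for 48 h. MTT (5 mg/mL stock) added for 4 h, formazan dissolved in DMSO, absorbance read at 570 nm. IC50 taken as the mean of three independent experiments.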

A549 [16] = experiment: Induction of apoptosis in human A549 cells assessed as live cells at 50 nM after 48 hrs by Annexin-V FITC/propidium iodide staining based flow cytometry (reference value: 94.2%); assay type: functional
A549 [17] = experiment: Induction of apoptosis in human A549 cells assessed as late apoptotic cells at 50 nM after 48 hrs by Annexin-V FITC/propidium iodide staining based flow cytometry (reference value: 0.6%); assay type: functional
[18] = Cell cycle arrest in human A549 cells assessed as accumulation at S phase at 100 nM after 48 hrs by propidium iodide staining based flow cytometry (reference value: 9.4%); assay type: functional; summary of the method: as §1
A549 [19] = experiment: Induction of apoptosis in human A549 cells assessed as early apoptotic cells at 100 nM after 48 hrs by Annexin-V FITC/propidium iodide staining based flow cytometry (reference value: 5.2%); assay type: functional
[20] = Inhibition of porcine brain tubulin polymerization in presence of GTP by fluorescence assay; set-up: species or system Sus scrofa
Summary of the method: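 Tubulin polymerization IC50: compounds preincubated with tubulin at 0.5, 1, 2, 3 and 5 µM. Reactions in PEM buffer with […], polymerization followed by reporter fluorescence at ex 360/em 420 nm, with CA-4 as reference.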

[21] = Antiproliferative activity against human DU145 cells after 48 hrs by MTT assay; assay type: functional, cell-based; details: DU-145, 48 h; summary of the method: as §2
A549 [22] = experiment: Induction of mitochondrial membrane potential loss in human A549 cells assessed as intact mitochondrial membrane at 100 nM after 48 hrs by JC-1 staining based flow cytometry (reference value: 95.9%); assay type: functional
[23] = Cell cycle arrest in human A549 cells assessed as accumulation at G2/M phase at 50 nM after 48 hrs by propidium iodide staining based flow cytometry (reference value: 12.1%); assay type: functional; summary of the method: as §1
[24] = Antiproliferative activity against human HeLa cells after 48 hrs by MTT assay; assay type: functional, cell-based; summary of the method: as §2
[25] = Antiproliferative activity against human HepG2 cells after 48 hrs by MTT assay; assay type: functional, cell-based; details: HepG2, 48 h; summary of the method: as §2
A549 [26] = experiment: Induction of apoptosis in human A549 cells assessed as late apoptotic cells at 100 nM after 48 hrs by Annexin-V FITC/propidium iodide staining based flow cytometry (reference value: 0.6%); assay type: functional
A549 [27] = experiment: Induction of apoptosis in human A549 cells assessed as nuclei condensation at 50 nM after 48 hrs by Hoechst 33258 staining based fluorescence microscopic analysis; assay type: functional, cell-based
Summary of the method: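 A549 cells (5 × 10⁴/well) allowed to adhere 48 h, then treated at 50 nM for 48 h at 37 °C. Fixed in 4% paraformaldehyde at 4 °C for 10 min and stained with Hoechst 33258 (5 µg/mL) for 30 min at room temperature. Nuclear condensation scored by fluorescence microscopy (ex 350/em 460 nm, 10X).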

A549 [28] = experiment: Induction of ROS generation in human A549 cells at 50 nM after 48 hrs by DCFDA staining based flow cytometry (reference value: 4.4%); assay type: functional
A549 [29] = experiment: Induction of ROS generation in human A549 cells at 100 nM after 48 hrs by DCFDA staining based flow cytometry (reference value: 4.4%); assay type: functional
A549 [30] = experiment: Induction of apoptosis in human A549 cells assessed as increase in caspase-3 expression at 50 nM after 48 hrs by Western blot method; assay type: functional, cell-based
Summary of the method: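 Caspase-3 western blot of A549 lysates after 48 h at 50 nM. Proteins extracted in RIPA buffer, 50 µg per lane on 10% SDS-PAGE, transferred to PVDF and blocked with BSA. Primary antibody incubated 24 h, HRP secondary 1 h, chemiluminescent detection, with β-actin as loading control.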

A549 [31] = experiment: Inhibition of alpha-tubulin polymerization in human A549 cells assessed as disruption of microtubule organization at 50 nM after 48 hrs by FITC/DAPI staining based immunofluorescence microscopic assay; assay type: cell-based
Summary of the method: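 A549 cells on coverslips treated at 50 nM for 48 h. Fixed in 3.5% formaldehyde/PBS, permeabilized with Triton X-100/Tween-20, blocked in 2% BSA. Anti-tubulin primary (1:200, 4 h) and FITC anti-mouse secondary (1:500, 1 h), DAPI mounting, confocal imaging.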

[32] = Antiproliferative activity against human MCF7 cells after 48 hrs by MTT assay; assay type: functional, cell-based; details: MCF7, 48 h; summary of the method: as §2
A549 [33] = experiment: Induction of mitochondrial membrane potential loss in human A549 cells assessed as intact mitochondrial membrane at 50 nM after 48 hrs by JC-1 staining based flow cytometry (reference value: 95.9%); assay type: functional
Homo sapiens = organism: Homo sapiens; experiment: Inhibition of colchicine binding to tubulin (unknown origin) at 5 to 20 uM after 60 mins by fluorescence assay
Summary of the method: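 Tubulin (3 µM) incubated with compound at 5–20 µM, with and without colchicine (3 µM), in 30 mM Tris for 60 min at 37 °C. Fluorescence read at ex 350/em 435 nm. Tris blank and the colchicine-free signal were subtracted, and values normalized to DMSO. CA-4 and vinblastine served as controls.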

Row | inhibition (Sus scrofa) [%] | IC50 [20] [nM] | SMILES | Activity [4] [%] | inhibition (A549 [5]) | Activity (A549 [6]) [%] | Activity [8] [%] | Activity (A549 [12]) [%] | Activity (A549 [14]) [%] | IC50 [15] [nM] | Activity [18] [%] | Activity (A549 [19]) [%] | IC50 [21] [nM] | Activity (A549 [22]) [%] | Activity [23] [%] | IC50 [24] [nM] | IC50 [25] [nM] | Activity (A549 [26]) [%] | Activity (A549 [27]) | Activity (A549 [29]) [%] | inhibition (A549 [31]) | other results
1 | 74.4 | 1000 | COc1cc(-c2nncn2-c2ccc(-c3nc4ccc(F)cc4s3)cc2C)cc(OC)c1OC | 19.8 | Active | 0.7 | 14.7 | 63.9 | 22.2 | 48 | 15.4 | 27.2 | 280 | 74.4 | 25.1 | 150 | 300 | 8.2 | Active | 20.9 | Active | Activity (A549 [1]): 15.1%; Activity (A549 [2]): Dose-dependent effect; Activity [3]: Dose-dependent effect; Activity [7]: 60.6%; Activity (A549 [9]): 0.8%; Activity [10]: 65.5%; Activity (A549 [11]): 12.8%; Activity [13]: Dose-dependent effect; Activity (A549 [16]): 78.3%; Activity (A549 [17]): 5.8%; Activity (A549 [28]): 10.4%; Activity (A549 [30]): Active; IC50 [32]: 1410 nM; Activity (A549 [33]): 85.2%; inhibition (Homo sapiens): Active
2 | 72.9 | 1670 | COc1ccc2nc(-c3ccc(-n4cnnc4-c4cc(OC)c(OC)c(OC)c4)c(C)c3)sc2c1 | 21.5 | Active | 1.1 | 10.6 | 66 | 16.9 | 54 | 17.6 | 23.7 | 480 | 80.5 | 25.9 | 160 | 670 | 9.2 | Active | 12.3 | Active | Activity (A549 [1]): 13.5%; Activity (A549 [2]): Dose-dependent effect; Activity [3]: Dose-dependent effect; Activity [7]: 63.7%; Activity (A549 [9]): 1.1%; Activity [10]: 59.5%; Activity (A549 [11]): 11%; Activity [13]: Dose-dependent effect; Activity (A549 [16]): 77.3%; Activity (A549 [17]): 8.1%; Activity (A549 [28]): 6.8%; Activity (A549 [30]): Active; IC50 [32]: 1130 nM; Activity (A549 [33]): 87.2%; inhibition (Homo sapiens): Active

Row | SMILES | inhibition (Sus scrofa) [%] | IC50 [20] [nM] | Activity [4] [%] | inhibition (A549 [5]) | Activity (A549 [6]) [%] | Activity [8] [%] | Activity (A549 [12]) [%] | Activity (A549 [14]) [%] | IC50 [15] [nM] | Activity [18] [%] | Activity (A549 [19]) [%] | IC50 [21] [nM] | Activity (A549 [22]) [%] | Activity [23] [%] | IC50 [24] [nM] | IC50 [25] [nM] | Activity (A549 [26]) [%] | Activity (A549 [27]) | Activity (A549 [29]) [%] | inhibition (A549 [31]) | other results
3 | COc1ccc(/C=C\c2cc(OC)c(OC)c(OC)c2)cc1O [COMBRETASTATIN A4] | 73.2 | 1600 | 26.1 | Active | 1.7 | 12.6 | 60.8 | 21.8 | 58 | 15.9 | 24.2 | 69 | 74.9 | 31.3 | 5 | 9 | 13.3 | Active | 18 | Active | IC50 [32]: 43 nM; inhibition (Homo sapiens): Active
